# Measured values as given in ChEMBL document CHEMBL5724801, “EUbOPEN Chemogenomics Library - Multiplex” (2024).
# “And” between values parts separate entries of the source, which are not always exact repeats. Equal values may be shown once.
# Tested on: HEK-293T
# Assay: Multiplex assay against HEK293T
# Type: toxicity, cell-based
# Conditions: human
# Summary of the method: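 Phenotypes for tubulin, mitochondrial mass and membrane permeability are expressed as per cents of healthy-nucleus cells. Cells were stained live at seeding with Hoechst33342, BioTracker Green Microtubule Cytoskeleton Dye, MitoTracker Red and Annexin V Alexa Fluor 680, then imaged after compound addition on a CQ1 microscope at 37°C and 5% CO2. Machine-learning gating in CellPathfinder separated Hoechst high-intensity objects from normal cells, divided normal cells by nuclear state (healthy, pyknosed, fragmented) and divided pyknosed cells into mitotic or apoptotic.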
# [1] = 12 h, 1 µM, compound concentration 1 uM
# [2] = 12 h, 10 µM, compound concentration 10 uM
# [3] = 24 h, 1 µM, compound concentration 1 uM
# [4] = 24 h, 10 µM, compound concentration 10 uM
# [5] = 48 h, 1 µM, compound concentration 1 uM
# [6] = 48 h, 10 µM, compound concentration 10 uM
structure (smiles),measurement,setting,value
CC(C)(C)c1ccc(CSc2cnn(C(C)(C)C)c(=O)c2Cl)cc1 [PYRIDABEN],Population Apoptotic (%),[1],51% and 28%
same,Population Fragmented Nuclei (%),[1],7% and 6%
same,Population Healthy Nuclei (%),[1],78% and 83%
same,Population Hoechst High Intensity Objects (%),[1],12% and 8%
same,Population Membrane Permeable-Phenotype (%),[1],0%
same,Population Mitochondria Different-Phenotype (%),[1],51% and 63%
same,Population Mitotic Cells (%),[1],48% and 71%
same,Population Normal (%),[1],87% and 91%
same,Population Pyknosed Nuclei (%),[1],14% and 10%
same,Population Tubulin-Different-Phenotype (%),[1],34% and 30%
same,Total Cell Count,[1],299 and 306
same,Population Apoptotic (%),[2],56% and 62%
same,Population Fragmented Nuclei (%),[2],6% and 8%
same,Population Healthy Nuclei (%),[2],77% and 74%
same,Population Hoechst High Intensity Objects (%),[2],11% and 17%
same,Population Membrane Permeable-Phenotype (%),[2],0%
same,Population Mitochondria Different-Phenotype (%),[2],75% and 81%
same,Population Mitotic Cells (%),[2],44% and 37%
same,Population Normal (%),[2],88% and 82%
same,Population Pyknosed Nuclei (%),[2],15% and 16%
same,Population Tubulin-Different-Phenotype (%),[2],55% and 38%
same,Total Cell Count,[2],359 and 236
same,Population Apoptotic (%),[3],33% and 35%
same,Population Fragmented Nuclei (%),[3],7%
same,Population Healthy Nuclei (%),[3],80% and 83%
same,Population Hoechst High Intensity Objects (%),[3],9% and 8%
same,Population Membrane Permeable-Phenotype (%),[3],0%
same,Population Mitochondria Different-Phenotype (%),[3],37% and 43%
same,Population Mitotic Cells (%),[3],66% and 64%
same,Population Normal (%),[3],90% and 91%
same,Population Pyknosed Nuclei (%),[3],11% and 8%
same,Population Tubulin-Different-Phenotype (%),[3],27% and 22%
same,Total Cell Count,[3],373 and 370
same,Population Apoptotic (%),[4],44% and 46%
same,Population Fragmented Nuclei (%),[4],7% and 8%
same,Population Healthy Nuclei (%),[4],79% and 70%
same,Population Hoechst High Intensity Objects (%),[4],10% and 23%
same,Population Membrane Permeable-Phenotype (%),[4],0%
same,Population Mitochondria Different-Phenotype (%),[4],68% and 65%
same,Population Mitotic Cells (%),[4],55% and 53%
same,Population Normal (%),[4],89% and 76%
same,Population Pyknosed Nuclei (%),[4],12% and 21%
same,Population Tubulin-Different-Phenotype (%),[4],52% and 25%
same,Total Cell Count,[4],386 and 252
same,Population Apoptotic (%),[5],19% and 30%
same,Population Fragmented Nuclei (%),[5],11% and 9%
same,Population Healthy Nuclei (%),[5],80% and 84%
same,Population Hoechst High Intensity Objects (%),[5],5% and 4%
same,Population Membrane Permeable-Phenotype (%),[5],0%
same,Population Mitochondria Different-Phenotype (%),[5],25% and 21%
same,Population Mitotic Cells (%),[5],80% and 69%
same,Population Normal (%),[5],94% and 95%
same,Population Pyknosed Nuclei (%),[5],7% and 6%
same,Population Tubulin-Different-Phenotype (%),[5],14% and 13%
same,Total Cell Count,[5],585 and 522
same,Population Apoptotic (%),[6],48% and 64%
same,Population Fragmented Nuclei (%),[6],8% and 13%
same,Population Healthy Nuclei (%),[6],79% and 71%
same,Population Hoechst High Intensity Objects (%),[6],11% and 14%
same,Population Membrane Permeable-Phenotype (%),[6],0%
same,Population Mitochondria Different-Phenotype (%),[6],59% and 48%
same,Population Mitotic Cells (%),[6],51% and 35%
same,Population Normal (%),[6],88% and 85%
same,Population Pyknosed Nuclei (%),[6],12% and 14%
same,Population Tubulin-Different-Phenotype (%),[6],43% and 28%
same,Total Cell Count,[6],424 and 290
